The text below walks through data of ChEMBL document CHEMBL4814057, “4-4-(Anilinomethyl)-3-[4-(trifluoromethyl)phenyl]-1H-pyrazol-1-ylbenzoic acid derivatives as potent anti-gram-positive bacterial agents” (Eur J Med Chem, 2021).

In assay [1] the test system is Staphylococcus aureus. The assay is described as follows: Antimicrobial activity against methicillin-susceptible Staphylococcus aureus ATCC 25923 assessed as bacterial growth inhibitions by CLSI protocol based microdilution method. The format is functional.
Assay [2] relates to Staphylococcus aureus. The assay can be described thus: Antimicrobial activity against antibiotic-resistant Staphylococcus aureus BM-2312 assessed as bacterial growth inhibitions by CLSI protocol based microdilution method. The format is functional. Background: Broth dilution looks for growth in wells or tubes with falling amounts of substance.
The subject of assay [3] is Staphylococcus aureus. The assay is described as follows: Antimicrobial activity against methicillin-resistant Staphylococcus aureus ATCC 33591 assessed as bacterial growth inhibitions by CLSI protocol based microdilution method. The format is functional.
Assay [4] relates to Staphylococcus aureus. The assay is described as follows: Antimicrobial activity against methicillin-resistant Staphylococcus aureus ATCC 700699 assessed as bacterial growth inhibitions by CLSI protocol based microdilution method. The format is functional.
The subject of assay [5] is Staphylococcus aureus. The assay can be described thus: Antimicrobial activity against methicillin-resistant Staphylococcus aureus ATCC 33592 assessed as bacterial growth inhibitions by CLSI protocol based microdilution method. The format is functional.
Assay [6] deals with Staphylococcus epidermidis. The assay is described as follows: Antimicrobial activity against methicillin-resistant Staphylococcus epidermidis ATCC 700296 assessed as bacterial growth inhibitions by CLSI protocol based microdilution method. The format is functional.
The next assay deals with Bacillus subtilis. The assay is described as follows: Antimicrobial activity against Bacillus subtilis ATCC 6623 assessed as bacterial growth inhibitions by CLSI protocol based microdilution method. The format is functional. In a few lines:
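Broth microdilution starting at 50 µg/ml with 2-fold serial dilutions; run in triplicate.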

The test system of the next assay is Enterococcus faecium. The assay is described as follows: Antimicrobial activity against vancomycin-resistant Enterococcus faecium ATCC 700221 assessed as bacterial growth inhibitions by CLSI protocol based microdilution method. The format is functional.
The next assay has as its system Enterococcus faecalis. The assay is described as follows: Antimicrobial activity against vancomycin-susceptible Enterococcus faecalis ATCC 29212 assessed as bacterial growth inhibitions by CLSI protocol based microdilution method.

Values after ≈ are worked out from the molar mass of the structure shown. Active and inactive are the calls of the source. The rule behind the calls is not given here.

In the case of `O=C(O)c1ccc(-n2cc(CNc3cc(Cl)cc(C(F)(F)F)c3)c(-c3ccc(C(F)(F)F)cc3)n2)cc1`, the minimum inhibitory concentration (MIC) in the assay with Staphylococcus aureus [1] stood at 0.78 µg/mL (≈ 1.44 µM); in the assay on Staphylococcus aureus [2], 0.78 µg/mL (≈ 1.44 µM); with Staphylococcus aureus [3], 0.78 µg/mL (≈ 1.44 µM); in the assay with Staphylococcus aureus [4] it was 0.78 µg/mL (≈ 1.44 µM); in the assay with Staphylococcus aureus [5] it was 0.78 µg/mL (≈ 1.44 µM); in assay [6], 1.56 µg/mL (≈ 2.89 µM). For the same compound, the minimal inhibitory concentration (MIC) in the assay on Bacillus subtilis turned out to be 0.78 µg/mL (≈ 1.44 µM); in the assay with Enterococcus faecium, 0.78 µg/mL (≈ 1.44 µM); with Enterococcus faecalis, 6.25 µg/mL (≈ 11.6 µM).
For the compound `O=C(O)c1ccc(-n2cc(CNc3cccc(OC(F)(F)F)c3)c(-c3ccc(C(F)(F)F)cc3)n2)cc1`, the MIC in the assay on Staphylococcus aureus [1] was determined as 0.78 µg/mL (≈ 1.5 µM); in the assay with Staphylococcus aureus [2], 0.78 µg/mL (≈ 1.5 µM); in the assay on Staphylococcus aureus [3], 0.78 µg/mL (≈ 1.5 µM); with Staphylococcus aureus [4], 50 µg/mL (≈ 95.9 µM); in the assay on Staphylococcus aureus [5], 0.78 µg/mL (≈ 1.5 µM); in assay [6], 3.12 µg/mL (≈ 5.98 µM). The MIC was found to be 0.78 µg/mL (≈ 1.5 µM) in the assay on Bacillus subtilis, 0.78 µg/mL (≈ 1.5 µM) in the assay on Enterococcus faecium and 3.12 µg/mL (≈ 5.98 µM) in the assay with Enterococcus faecalis.
On to `O=C(O)c1ccc(-n2cc(CNc3cc(Cl)c(O)c(Cl)c3)c(-c3ccc(C(F)(F)F)cc3)n2)cc1`, for which the MIC (in the assay on Staphylococcus aureus [1]; in the assay on Staphylococcus aureus [2]; in the assay with Staphylococcus aureus [3]; in the assay with Staphylococcus aureus [4]; with Staphylococcus aureus [5]; in assay [6]) was 50 µg/mL (≈ 95.7 µM) each time. For the same compound, the values for the minimum inhibitory concentration (MIC) in the assay on Bacillus subtilis and with Enterococcus faecalis were 12.5 µg/mL (≈ 23.9 µM) and 50 µg/mL (≈ 95.7 µM), respectively. Moreover, the MIC result in the assay on Enterococcus faecium is “inactive”.
In the case of `O=C(O)c1ccc(-n2cc(CNc3cccc(Cl)c3)c(-c3ccc(C(F)(F)F)cc3)n2)cc1`, the MIC with Staphylococcus aureus [1] came out at 1.56 µg/mL (≈ 3.31 µM); in the assay with Staphylococcus aureus [2], 1.56 µg/mL (≈ 3.31 µM); with Staphylococcus aureus [3] it was 0.78 µg/mL (≈ 1.65 µM); in the assay on Staphylococcus aureus [4], 0.78 µg/mL (≈ 1.65 µM); in the assay on Staphylococcus aureus [5], 1.56 µg/mL (≈ 3.31 µM); in assay [6] it was 3.12 µg/mL (≈ 6.61 µM). Also, the minimal inhibitory concentration (MIC) in the assay on Bacillus subtilis came to 0.78 µg/mL (≈ 1.65 µM); in the assay with Enterococcus faecium it was 0.78 µg/mL (≈ 1.65 µM); in the assay with Enterococcus faecalis it was 12.5 µg/mL (≈ 26.5 µM).
Regarding `O=C(O)c1ccc(-n2cc(CNc3ccc(Br)c(Cl)c3)c(-c3ccc(C(F)(F)F)cc3)n2)cc1`, the minimal inhibitory concentration (MIC) (in the assay on Staphylococcus aureus [1]; with Staphylococcus aureus [2]; in the assay on Staphylococcus aureus [3]; in the assay on Staphylococcus aureus [4]; with Staphylococcus aureus [5]; in [6]) was 0.78 µg/mL (≈ 1.42 µM) throughout. Further, the MIC in the assay with Bacillus subtilis came to 0.78 µg/mL (≈ 1.42 µM); with Enterococcus faecium it was 0.78 µg/mL (≈ 1.42 µM); in the assay with Enterococcus faecalis, 1.56 µg/mL (≈ 2.83 µM).
For the compound `O=C(O)c1ccc(-n2cc(CNc3cc(Cl)ccc3Cl)c(-c3ccc(C(F)(F)F)cc3)n2)cc1`, the minimum inhibitory concentration (MIC) with Staphylococcus aureus [1] came to 0.78 µg/mL (≈ 1.54 µM); in the assay on Staphylococcus aureus [2] it was 0.78 µg/mL (≈ 1.54 µM); with Staphylococcus aureus [3], 0.78 µg/mL (≈ 1.54 µM); with Staphylococcus aureus [4], 0.78 µg/mL (≈ 1.54 µM); in the assay on Staphylococcus aureus [5], 0.78 µg/mL (≈ 1.54 µM); in assay [6], 1.56 µg/mL (≈ 3.08 µM). Further, the minimum inhibitory concentration (MIC) with Bacillus subtilis stood at 0.78 µg/mL (≈ 1.54 µM); with Enterococcus faecium, 0.78 µg/mL (≈ 1.54 µM); in the assay with Enterococcus faecalis it was 3.12 µg/mL (≈ 6.16 µM).
With `O=C(O)c1ccc(-n2cc(CNc3ccc(Cl)c(Cl)c3F)c(-c3ccc(C(F)(F)F)cc3)n2)cc1`, the MIC (in the assay with Staphylococcus aureus [1]; in the assay with Staphylococcus aureus [2]; in the assay on Staphylococcus aureus [3]; with Staphylococcus aureus [4]; in the assay with Staphylococcus aureus [5]; in [6]) was 0.78 µg/mL (≈ 1.49 µM) in each case. Besides, the figures for the minimum inhibitory concentration (MIC) in the assay with Bacillus subtilis, in the assay with Enterococcus faecium and in the assay on Enterococcus faecalis were 0.78 µg/mL (≈ 1.49 µM), 0.78 µg/mL (≈ 1.49 µM) and 1.56 µg/mL (≈ 2.98 µM), respectively.
With `O=C(O)c1ccc(-n2cc(CNc3ccc(F)cc3)c(-c3ccc(C(F)(F)F)cc3)n2)cc1`, the minimum inhibitory concentration (MIC) worked out at 6.25 µg/mL (≈ 13.7 µM) in the assay with Staphylococcus aureus [1]; 3.12 µg/mL (≈ 6.85 µM) with Staphylococcus aureus [2]; 6.25 µg/mL (≈ 13.7 µM) in the assay on Staphylococcus aureus [3]; 6.25 µg/mL (≈ 13.7 µM) in the assay with Staphylococcus aureus [4]; 12.5 µg/mL (≈ 27.4 µM) in the assay with Staphylococcus aureus [5]; 12.5 µg/mL (≈ 27.4 µM) in [6]. The minimal inhibitory concentration (MIC) turned out to be 1.56 µg/mL (≈ 3.43 µM) in the assay with Bacillus subtilis, 6.25 µg/mL (≈ 13.7 µM) with Enterococcus faecium and 25 µg/mL (≈ 54.9 µM) in the assay with Enterococcus faecalis.
Take `N#Cc1ccc(NCc2cn(-c3ccc(C(=O)O)cc3)nc2-c2ccc(C(F)(F)F)cc2)cc1C(F)(F)F`: the MIC in the assay with Staphylococcus aureus [1] came to 1.56 µg/mL (≈ 2.94 µM); with Staphylococcus aureus [2], 1.56 µg/mL (≈ 2.94 µM); in the assay on Staphylococcus aureus [3], 0.78 µg/mL (≈ 1.47 µM); in the assay on Staphylococcus aureus [4], 1.56 µg/mL (≈ 2.94 µM); with Staphylococcus aureus [5], 0.78 µg/mL (≈ 1.47 µM); in [6], 3.12 µg/mL (≈ 5.88 µM). Also, the minimal inhibitory concentration (MIC) in the assay on Bacillus subtilis was 0.78 µg/mL (≈ 1.47 µM); with Enterococcus faecium, 6.25 µg/mL (≈ 11.8 µM); with Enterococcus faecalis, 12.5 µg/mL (≈ 23.6 µM).

By MIC is commonly meant the lowest concentration that inhibits growth of the organism.
